Test results: ChEMBL document CHEMBL4627320, “Discovery of CRBN E3 Ligase Modulator CC-92480 for the Treatment of Relapsed and Refractory Multiple Myeloma” (J Med Chem, 2020)
Active and inactive are the calls of the source. The calls are words filed in the database; no cut-off is given here.

Key:
[1] = Drug metabolism in assay cell medium assessed as compound racemization measured within 24 hrs; format: physicochemical
Procedure, shortened: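 Compound held in the same cell medium used for the H929 R10-1 antiproliferation assay; enantiomer levels followed by chiral monitoring over 24 h.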

[2] = target: Protein cereblon/DNA damage-binding protein 1 (Homo sapiens, UniProt Q96SW2); test: Displacement of Cy5-conjugated CELMoD from N-terminal 6-His tagged CRBN (1 to 442 residues) (unknown origin)/DDB1 (1 to 1140 residues) (unknown origin) incubated for 10 mins by FRET assay; format: protein assay
[3] = target: Protein cereblon/Zinc finger protein Aiolos (Homo sapiens, UniProt Q96SW2+Q9UKT9); test: Induction of CRBN-mediated pLOC-ePL-tagged aiolos (unknown origin) degradation in human DF15 cells assessed as minimum protein remaining incubated for 4 hrs by luminescence based beta-galactosidase enzyme fragmentation complementation assay; format: cell-based
[4] = (§1) Antiproliferative activity against lenalidomide-resistant human H929-R10-1 cells incubated for 5 days by CellTiter-Glo assay; format: functional; conditions: 120 h
Procedure, shortened: (§2)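 H929 R10-1 cells kept in log phase at 37°C, 5% CO₂, and plated at 5000 cells/well. Compounds were added as 10-point duplicate curves starting at 10µM with 1:3 dilutions, in 0.1% DMSO, final volume 40µl. Plates were incubated for 5 days. Viability was read by CellTiter-Glo luminescence after 1 h at room temperature in the dark. IC50 is the mean of ≥3 separate determinations.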

D(2) dopamine receptor = D(2) dopamine receptor (Homo sapiens, UniProt P14416); test: Inhibition of D2S (unknown origin) at 10 uM relative to control
[5] = target: Adrenergic receptor alpha-1 (Homo sapiens) (UniProt P35348+P25100+P35368); test: Inhibition of adrenergic receptor alpha1 (unknown origin) at 10 uM relative to control; format: protein assay
[6] = Solubility of the compound; format: physicochemical
[7] = target: Protein cereblon/Eukaryotic peptide chain release factor GTP-binding subunit ERF3A (Homo sapiens, UniProt P15170+Q96SW2); test: Induction of CRBN-mediated pLOC-ePL-tagged GSPT1 (unknown origin) degradation in human DF15 cells assessed as minimum protein remaining incubated for 4 hrs by luminescence based beta-galactosidase enzyme fragmentation complementation assay; format: cell-based
PBMC = test: Cytotoxicity against PBMC (unknown origin); format: cell-based
Homo sapiens [8] = species on record: Homo sapiens; test: Induction of apoptosis in lenalidomide-resistant human H929-R10-1 cells assessed as caspase3 induction at 1 uM measured over 150 hrs by live cell imaging analysis; format: functional
Procedure, shortened: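 Lenalidomide-refractory H929 R10-1 cells were treated at concentrations from 1 nM to 1 μM. Caspase-3 induction was quantified by live-cell imaging over 150 h.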

Homo sapiens [9] = species on record: Homo sapiens; test: as §1; format: functional; procedure, shortened: as §2

| SMILES | EC50 [3] | IC50 [4] | inhibition (D(2) dopamine receptor) | inhibition [5] | EC50 [7] | also measured |
| --- | --- | --- | --- | --- | --- | --- |
| O=C1CC[C@@H](N2Cc3c(OCc4ccc(CN5CCN(c6ccc(F)cc6F)CC5)cc4)cccc3C2=O)C(=O)N1 | 0.5 nM | 4.3 nM |  |  |  | Drug metabolism [1]: Metabolite_Detected; IC50 [2]: 1160 nM |
| CC1CCN(Cc2ccc(COc3cccc4c3CN(C3CCC(=O)NC3=O)C4=O)cc2)CC1 (configuration not stated) | 1 nM | 35.1 nM | 78.4% | 40.4% |  |  |
| O=C1CCC(N2Cc3c(OCc4ccccc4)cccc3C2=O)C(=O)N1 (configuration not stated) | 7.5 nM | > 10000 nM |  |  |  |  |
| CN1CCN(Cc2ccc(COc3cccc4c3CN(C3CCC(=O)NC3=O)C4=O)cc2)CC1 (configuration not stated) | 3 nM | 510 nM |  |  |  |  |
| O=C1CCC(N2Cc3c(OCc4ccc(C(=O)N5CCN(c6ccc(F)cc6F)CC5)cc4)cccc3C2=O)C(=O)N1 (configuration not stated) | 0.1 nM | 4.9 nM | 0.4% | 70.3% |  | solubility [6]: < 7 µg/mL |
| C[C@@]1(N2Cc3c(OCc4ccc(CN5CCN(c6ccc(F)cc6F)CC5)cc4)cccc3C2=O)CCC(=O)NC1=O | > 100 nM | > 5000 nM |  |  |  | IC50 [2]: 9620 nM |
| O=C1CC[C@H](N2Cc3c(OCc4ccc(CN5CCN(c6ccc(F)cc6F)CC5)cc4)cccc3C2=O)C(=O)N1 | 0.1 nM | 3.8 nM |  |  |  | IC50 [2]: 37 nM |
| O=C1CCC(N2Cc3c(OCc4ccc(CN5CCN(c6cccc(F)c6)CC5)cc4)cccc3C2=O)C(=O)N1 (configuration not stated) | 0.1 nM | 3.7 nM |  |  | > 10000 nM | Activity (PBMC): Non-Toxic |
| O=C1CCC(N2C(=O)c3cccc(OCc4ccc(CN5CCN(c6ccc(Cl)cc6Cl)CC5)cc4)c3C2=O)C(=O)N1 (configuration not stated) | 3.3 nM | 170 nM |  |  | > 10000 nM | IC50 [2]: 877 nM |
| O=C1CCC(N2Cc3c(OCc4ccc(C(=O)N5CCN(c6ccc(F)cc6)CC5)cc4)cccc3C2=O)C(=O)N1 (configuration not stated) | 0.3 nM | 3.7 nM |  |  |  | solubility [6]: < 7 µg/mL |
| CC(C)N1CCN(Cc2ccc(COc3cccc4c3CN(C3CCC(=O)NC3=O)C4=O)cc2)CC1 (configuration not stated) | 0.3 nM | 35.1 nM |  |  |  |  |
| O=C1CCC(N2C(=O)c3cccc(OCc4ccc(CN5CCN(c6ccc(F)cc6F)CC5)cc4)c3C2=O)C(=O)N1 (configuration not stated) | 2.4 nM | 159 nM |  |  | > 10000 nM | IC50 [2]: 502 nM |
| Nc1cccc2c1CN(C1CCC(=O)NC1=O)C2=O (configuration not stated) |  |  |  |  |  | Activity (Homo sapiens [8]): Active; Activity (Homo sapiens [9]): inactive |
| CC(C)C1CCN(Cc2ccc(COc3cccc4c3CN(C3CCC(=O)NC3=O)C4=O)cc2)CC1 (configuration not stated) | 0.1 nM | 1.4 nM | 94% | 63% |  |  |
| O=C1CCC(N2Cc3c(OCc4ccc(CN5CCN(c6ccc(F)cn6)CC5)cc4)cccc3C2=O)C(=O)N1 (configuration not stated) | 0.7 nM | 7.4 nM | 90.8% | 97.7% |  |  |
| O=C1CCC(N2Cc3c(OCc4ccc(CN5CCN(c6ccccc6)CC5)cc4)cccc3C2=O)C(=O)N1 (configuration not stated) | 0.1 nM | 2.1 nM |  |  | > 10000 nM | Activity (PBMC): Non-Toxic |
| O=C1CCC(N2Cc3c(OCc4ccc(CN5CCN(c6ccccn6)CC5)cc4)cccc3C2=O)C(=O)N1 (configuration not stated) | 0.4 nM | 4.6 nM | 98% | 99% |  |  |
| NC(=O)c1ccc(N2CCN(Cc3ccc(COc4cccc5c4CN(C4CCC(=O)NC4=O)C5=O)cc3)CC2)cn1 (configuration not stated) | 0.4 nM | 3.5 nM | 32.9% | 25.2% |  |  |

| SMILES | EC50 [3] | IC50 [4] | inhibition (D(2) dopamine receptor) | inhibition [5] | EC50 [7] | also measured |
| --- | --- | --- | --- | --- | --- | --- |
| O=C1CCC(N2Cc3c(OCc4ccc(CN5CCN(c6c(F)cccc6F)CC5)cc4)cccc3C2=O)C(=O)N1 (configuration not stated) | 0.3 nM | 4 nM |  |  | > 10000 nM | Activity (PBMC): Non-Toxic |
| N#Cc1cccnc1N1CCN(Cc2ccc(COc3cccc4c3CN(C3CCC(=O)NC3=O)C4=O)cc2)CC1 (configuration not stated) | 1 nM | 56 nM | 100% | 92.1% |  |  |
| O=C1CCC(N2Cc3c(OCc4ccc(C(=O)N5CCN(c6ccc(Cl)cc6Cl)CC5)cc4)cccc3C2=O)C(=O)N1 (configuration not stated) | 0.1 nM | 3.3 nM | 5.6% | 74.1% |  | solubility [6]: < 7 µg/mL |
| O=C1CCC(N2Cc3c(NCc4ccc(CN5CCN(c6ccc(F)cc6F)CC5)cc4)cccc3C2=O)C(=O)N1 (configuration not stated) | 1.5 nM | 26.3 nM |  |  | > 10000 nM | IC50 [2]: 194 nM |
| C[C@]1(N2Cc3c(OCc4ccc(CN5CCN(c6ccc(F)cc6F)CC5)cc4)cccc3C2=O)CCC(=O)NC1=O | > 10 nM | 496 nM |  |  |  | IC50 [2]: > 10000 nM |
| O=C1CCC(N2Cc3c(OCc4ccc(CN5CCN(c6ccc(Cl)cc6Cl)CC5=O)cc4)cccc3C2=O)C(=O)N1 (configuration not stated) | 0.6 nM | 6.7 nM |  |  |  | solubility [6]: < 7 µg/mL |
| O=C1CCC(N2Cc3c(OCc4ccc(CN5CCC(C(F)(F)F)CC5)cc4)cccc3C2=O)C(=O)N1 (configuration not stated) | 0.6 nM | 8.3 nM | 95.4% | 41.5% |  |  |
| O=C1CCC(N2Cc3c(OCc4ccc(CN5CCN(c6ccc(Cl)cc6Cl)CC5)cc4)cccc3C2=O)C(=O)N1 (configuration not stated) | 0.2 nM | 9.2 nM |  |  | > 10000 nM | Activity (PBMC): Non-Toxic |
| CN1C(=O)CCC(N2Cc3c(OCc4ccc(CN5CCN(c6ccc(F)cc6F)CC5)cc4)cccc3C2=O)C1=O (configuration not stated) | > 10000 nM | 632 nM |  |  | > 10000 nM | IC50 [2]: 28000 nM |
| O=C1CCC(N2C(=O)c3cccc(OCc4ccc(CN5CCN(c6ccc(F)cc6)CC5)cc4)c3C2=O)C(=O)N1 (configuration not stated) | 2.1 nM | 146 nM |  |  | > 10000 nM | IC50 [2]: 322 nM |
| O=C1CCC(N2Cc3c(OCc4ccc(CN5CCN(c6ccc(F)cc6)CC5)cc4)cccc3C2=O)C(=O)N1 (configuration not stated) | 0.1 nM | 2.8 nM | 94.7% | 100% | > 10000 nM | Activity (PBMC): Non-Toxic |
| O=C1CCC(N2Cc3c(OCc4ccc(CN5CCN(c6ccc(Cl)cc6)CC5)cc4)cccc3C2=O)C(=O)N1 (configuration not stated) | 0.1 nM | 3.6 nM |  |  | > 10000 nM | Activity (PBMC): Non-Toxic |
| COc1ccc(N2CCN(Cc3ccc(COc4cccc5c4CN(C4CCC(=O)NC4=O)C5=O)cc3)CC2)cc1 (configuration not stated) | 0.5 nM | 7.1 nM |  |  | > 10000 nM | Activity (PBMC): Non-Toxic |
| CC1(C)CCN(Cc2ccc(COc3cccc4c3CN(C3CCC(=O)NC3=O)C4=O)cc2)CC1 (configuration not stated) | 0.3 nM | 9.9 nM | 66% | 21.5% |  |  |
| O=C1CCC(N2Cc3c(OCc4ccc(CN5CCC(F)(F)CC5)cc4)cccc3C2=O)C(=O)N1 (configuration not stated) | 0.5 nM | 20.5 nM |  |  |  |  |
| Cc1ccc(NC(=O)NCc2ccc3c(c2)CN(C2CCC(=O)NC2=O)C3=O)cc1Cl (configuration not stated) |  |  |  |  |  | Activity (Homo sapiens [9]): Active; IC50 (PBMC): > 5000 nM |
| O=C1CCC(N2Cc3c(OCc4ccc(CN5CCN(c6ccccc6F)CC5)cc4)cccc3C2=O)C(=O)N1 (configuration not stated) | 0.2 nM | 5 nM |  |  | > 10000 nM | Activity (PBMC): Non-Toxic |
| O=C1CCC(N2Cc3c(OCc4ccc(C(=O)N5CCN(c6ccc(Cl)cc6)CC5)cc4)cccc3C2=O)C(=O)N1 (configuration not stated) | 0.1 nM | 6.2 nM | 7.9% | 33.7% |  | solubility [6]: < 7 µg/mL |
